Results from ChEMBL document CHEMBL5674876, “Epigenetic Activation of Pro-angiogenic Signaling Pathways in Human Endothelial Progenitors Increases Vasculogenesis” (Stem Cell Reports, 2017).
The source made the active and inactive calls.

How the values were obtained:
[1] = test system: HUVEC; assay: Effect on pro-angiogenic property in human umbilical cord derived endothelial colony forming cells assessed as increase in DLL1 level by qRT-PCR analysis; format: functional, cell-based
[2] = test system: HUVEC; assay: Effect on pro-angiogenic property in human umbilical cord derived endothelial colony forming cells assessed as increase in SHH level by qRT-PCR analysis; format: functional, cell-based
[3] = test system: HUVEC; assay: Effect on pro-angiogenic property in human umbilical cord derived endothelial colony forming cells assessed as cell migration treated for 10 hrs measured by crystal violet staining analysis based gap closure assay; format: functional; conditions: dose 2.5-20 nM
[4] = test system: HUVEC; assay: Effect on pro-angiogenic property in human umbilical cord derived endothelial colony forming cells assessed as formation of capillary network on matrigel at 2.5 to 500 nM; format: functional, cell-based; conditions: dose 2.5-500 nM
How it was run: (§1)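 Drug- or vehicle-pretreated ECFCs seeded at 5,000 cells/well on phenol-red-free growth-factor-reduced Matrigel in duplicate; after 24 hr stained with 5 μg/mL calcein 5 min at 37°C, imaged at 2.5×. Total tube length expressed as percentage of vehicle control ±SEM, three independent experiments.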

[5] = test system: HUVEC; assay: Effect on pro-angiogenic property in human umbilical cord derived endothelial colony forming cells assessed as formation of capillary network on matrigel at 330 nM; format: functional, cell-based; how it was run: as §1
[6] = test system: HUVEC; assay: Effect on pro-angiogenic property in human umbilical cord derived endothelial colony forming cells assessed as cell migration treated at 330 nM for 10 hrs measured by crystal violet staining analysis based gap closure assay; format: functional

Measured: Activity

Cc1[nH]c2ccccc2c1CCNCc1ccc(/C=C/C(=O)NO)cc1
active: [1] | [2] | [3] Dose-Dependent Effect | [4] Dose-Dependent Effect

CC(/C=C/C(=O)NO)=C\[C@@H](C)C(=O)c1ccc(N(C)C)cc1
active: [5] | [6]
